Values belong to the compound of their own block, whether it stands above or below them. Active and inactive are the calls of the source. The rule behind the calls is not given here.
How the values were obtained:
Mus musculus [1] = assay: Antiplatelet activity in Balb/c mouse assessed as inhibition of ADP-induced aggregation measuring prolongation of bleeding time at 30 mg/kg body weight, iv; assay type: functional
Outline: (§1)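 Anaesthetised Balb/c mice given compound iv (0.3, 3 or 30 mg/kg) or saline. Five minutes later 2 mm of the tail tip was cut and the tail placed vertically in saline. Time to first arrest of bleeding (no bleeding for 20 s) was recorded. Bars are standard deviation.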

Mus musculus [2] = assay: Antidiabetic activity in overnight fasted CD1 mouse assessed as reduction in blood glucose level at 30 mg/kg body weight, iv administered 10 mins post glucose challenge; assay type: functional, organism-based; set-up: dose 30 mg/kg
P2Y purinoceptor 1 [3] = target: P2Y purinoceptor 1 (Meleagris gallopavo, UniProt P49652); assay: Agonist activity at turkey P2Y1R expressed in 1321N1 cells assessed as increase in intracellular calcium concentration by spectrofluorimetry; assay type: functional, cell-based
Outline: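 Cell suspensions were treated with nucleotide at various concentrations at 37 °C in 10 mM Hepes-buffered saline pH 7.4 with 1 mM CaCl2 and 1 mM MgCl2. Maximal [Ca2+]i rise was read by dual-excitation spectrofluorometry and fitted to give EC50. Three experiments on separate days.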

P2Y purinoceptor 1 [4] = target: T1, P2Y purinoceptor 1 (Rattus norvegicus, UniProt P49651); assay: Agonist activity at rat P2Y1R assessed as glucose-dependent insulin secretion; assay type: functional
P2Y purinoceptor 1 [5] = target: T1, P2Y purinoceptor 1; assay: Agonist activity at rat P2Y1R expressed in HEK293 cells assessed as release of intracellular calcium by fluorescence based assay; assay type: functional, cell-based
[6] = target: P2Y purinoceptor 1 (Rattus norvegicus) (UniProt P49651); assay: Agonist activity at rat P2Y1R assessed as glucose-dependent insulin secretion relative to control; assay type: functional
[7] = Half life in Tris buffer at pH 9.8 at 0.2 mg by HPLC in presence of alkaline phosphatase; assay type: physicochemical; settings: in vitro
Outline: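 Compound 0.2 mg incubated with calf intestine alkaline phosphatase 12.5 units in Tris-HCl/MgCl2 at final pH 9.8 and 37 °C. Sampled hourly for 8 h; reaction stopped at 80 °C for 15 min. Samples passed through an anion-exchange cartridge. Half-life from change in HPLC peak area.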

Serum [8] = assay: (§2) Half life in human serum at 40 mM by HPLC; assay type: ADME, cell-free; settings: 40000 µM
Outline: (§3)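 Serum came from a healthy volunteer's whole blood (12 h at 4 °C, spun 1500g, stored at −80 °C). A 40 mM stock in water was mixed with serum and RPMI-1640 (1:3 serum:medium) and incubated at 37 °C for up to 24 h.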

[9] = as §2; assay type: ADME, cell-free; outline: as §3
Serum [10] = assay: Ratio of half life of compound to half life of ADP in human serum at 40 mM by HPLC; assay type: ADME, cell-free; settings: 40000 µM; outline: as §3
[11] = Metabolic stability in human serum assessed as hydrolysis of compound at 40 mM incubated for 24 hrs measured after every 1 hr over 24 hrs by HPLC; assay type: ADME, cell-free; settings: read-out: Drug metabolism
Outline: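 40 mM stock in water, 4.5 μL, combined with 180 μL human serum (healthy volunteer) and 540 μL RPMI-1640 and incubated at 37 °C for up to 24 h. Aliquots were heated to 80 °C for 30 min, cleaned up, and analysed by HPLC. Heat-only controls were run without serum. Hydrolysis was followed from the change in HPLC peak area.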

[12] = target: P2Y purinoceptor 2 (Homo sapiens) (UniProt P41231); assay: Agonist activity at P2Y2R; assay type: functional
[13] = target: P2Y purinoceptor 6 (Homo sapiens) (UniProt Q15077); assay: Agonist activity at P2Y6R; assay type: functional
[14] = target: P2Y purinoceptor 4 (Homo sapiens) (UniProt P51582); assay: Agonist activity at P2Y4R; assay type: functional
Rattus norvegicus [15] = assay: Antiplatelet activity in Lewis rat assessed as inhibition of ADP-induced aggregation measuring prolongation in bleeding time at 10 mg/kg body weight, po administered 30 mins prior to tail incision measured after 5 mins; assay type: functional, organism-based; set-up: dose 10 mg/kg
Outline: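 Anesthetized Lewis rats (n = 5) were dosed orally 30 min before the tail was cut. Then 2 mm of tail tip was removed and the tail was placed upright in a saline-filled tube. Time to first arrest of bleeding (no bleeding for 20 s) was recorded.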

[16] = target: P2Y purinoceptor 12 (Homo sapiens) (UniProt Q9H244); assay: Antagonist activity at human P2Y12R expressed in […] cells assessed as intracellular calcium level in presence of ADP; assay type: functional, cell-based
Mus musculus [17] = assay: Antiplatelet activity in Balb/c mouse assessed as inhibition of ADP-induced aggregation measuring prolongation in bleeding time at 30 mg/kg body weight, iv administered prior to tail incision measured after 5 mins relative to active clopidogrel metabolite R-361015; assay type: functional; outline: as §1
Mus musculus [18] = assay: Antidiabetic activity in STZ treated fasted ICR mouse assessed as reduction in blood glucose level at 30 mg/kg body weight, iv administered 10 min post glucose challenge measured over 15 to 120 mins; assay type: functional, organism-based; set-up: dose 30 mg/kg
Outline: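 Male ICR mice given STZ 100 mg/kg IP after 4 h fast. On day 10, after ~16 h overnight fast, oral D-glucose 1 g/kg was given at 0 min. Compound was dosed iv at 7.5, 15 or 30 mg/kg 10 min after glucose; saline controls. Blood glucose by glucometer at 15, 30, 60 and 120 min. n = 5.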

[19] = Antiplatelet activity in human platelet rich plasma assessed as inhibition of ADP-induced platelet aggregation at 0.3 to 10 uM measured after 6 mins by aggregometry relative to control; assay type: functional
Outline: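 Human platelet-rich plasma was obtained by spinning normal human plasma at 4400g for 30 s. PRP was incubated 15 min at 37 °C, then aggregation was induced with ADP (10 μM) and read after 6 min on a platelet aggregation profiler. PRP came from one subject, tested in duplicate. Prasugrel metabolite at 10 μM served as the positive control.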

Rattus norvegicus [20] = assay: Antiplatelet activity in Lewis rat assessed as inhibition of ADP-induced aggregation measuring prolongation in bleeding time at 30 mg/kg body weight, po administered 30 mins prior to tail incision measured after 5 mins; assay type: functional, organism-based; set-up: dose 30 mg/kg
Outline: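 Lewis rats given compound 30 mg/kg or aspirin 10 mg/kg PO 30 min before tail incision; n = 5. 2 mm tail tip cut, tail placed in saline. Time to first bleeding arrest (20 s without bleeding) was recorded, and blood volume was judged against calibrated volumes after brief 600g spin.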

Platelet = assay: Antiplatelet activity in human platelet rich plasma assessed as inhibition of ADP-induced platelet aggregation measured after 6 mins by aggregometry; assay type: functional
Outline: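 Human PRP obtained by centrifuging plasma at 4400g for 30 s. PRP was incubated 15 min at 37 °C with compound (0.3–10 μM), then aggregation was induced with ADP 10 μM and read after 6 min on a platelet aggregation profiler. Prasugrel metabolite 10 μM served as positive control. One donor, duplicates.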

Mus musculus [21] = assay: Antidiabetic activity in db+/db- diabetic mouse model assessed as reduction in blood glucose level at 30 mg/kg body weight, iv administered 10 min post glucose challenge measured over 15 to 120 mins; assay type: functional, organism-based; set-up: dose 30 mg/kg
Outline: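 Male db+/db− mice, 8 weeks old, grouped by body weight and glucose, then fasted overnight. Oral glucose 2 g/kg by gavage. Compound 30 mg/kg iv as in the naive-animal OGTT; n = 5. Blood glucose by glucometer at −30, 0, 15, 30, 60 and 120 min.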

Rattus norvegicus [22] = assay: Antidiabetic activity in overnight fasted Wister Han rat assessed as reduction in blood glucose level at 30 mg/kg body weight, iv administered 10 mins post glucose challenge measured within 45 mins (reference value: 155 mg/dl); assay type: functional
[23] = Half life in HCL/KCL buffer at pH 1.4 at 1.5 mg by HPLC; assay type: physicochemical
Outline: (§4)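 Diastereomeric mixture, 1.5 mg, dissolved in 0.2 M HCl/KCl buffer adjusted to pH 1.4 and kept at 37 °C with hourly sampling. Parent HPLC peak integrated over time (TEAA/acetonitrile 88:12) and fitted to pseudo-first-order kinetics to give rate constant and t1/2.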

[24] = Chemical stability in HCL/KCL buffer at pH 1.4 assessed as hydrolysis rate constant of compound at 1.5 mg incubated for 24 hrs measured after every 1 hr over 12 hrs by HPLC; assay type: physicochemical; settings: pH 1.4, 24 h; outline: as §4

Chain of P2Y purinoceptor 6 (Homo sapiens) (Q15077 whole entry): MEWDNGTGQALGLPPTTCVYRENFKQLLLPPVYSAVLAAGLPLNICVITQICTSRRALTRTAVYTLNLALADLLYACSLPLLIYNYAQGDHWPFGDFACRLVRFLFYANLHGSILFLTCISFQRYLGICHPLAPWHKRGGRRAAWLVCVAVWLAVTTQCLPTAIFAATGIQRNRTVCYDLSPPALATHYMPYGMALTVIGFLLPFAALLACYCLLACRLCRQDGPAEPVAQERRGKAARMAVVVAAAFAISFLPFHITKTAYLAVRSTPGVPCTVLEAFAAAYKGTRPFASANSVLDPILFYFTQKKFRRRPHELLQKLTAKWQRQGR
Chain of P2Y purinoceptor 2 (Homo sapiens) (P41231 whole entry): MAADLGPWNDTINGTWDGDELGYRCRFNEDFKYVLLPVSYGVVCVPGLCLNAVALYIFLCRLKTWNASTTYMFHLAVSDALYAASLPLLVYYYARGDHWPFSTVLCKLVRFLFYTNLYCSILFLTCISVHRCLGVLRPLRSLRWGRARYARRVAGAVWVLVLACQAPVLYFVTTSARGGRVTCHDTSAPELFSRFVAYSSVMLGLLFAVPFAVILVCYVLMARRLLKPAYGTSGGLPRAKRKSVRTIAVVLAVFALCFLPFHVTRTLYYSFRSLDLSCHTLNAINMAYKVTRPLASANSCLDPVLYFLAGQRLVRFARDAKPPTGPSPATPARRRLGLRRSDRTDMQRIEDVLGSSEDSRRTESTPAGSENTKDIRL
Chain of P2Y purinoceptor 4 (Homo sapiens) (P51582 whole entry): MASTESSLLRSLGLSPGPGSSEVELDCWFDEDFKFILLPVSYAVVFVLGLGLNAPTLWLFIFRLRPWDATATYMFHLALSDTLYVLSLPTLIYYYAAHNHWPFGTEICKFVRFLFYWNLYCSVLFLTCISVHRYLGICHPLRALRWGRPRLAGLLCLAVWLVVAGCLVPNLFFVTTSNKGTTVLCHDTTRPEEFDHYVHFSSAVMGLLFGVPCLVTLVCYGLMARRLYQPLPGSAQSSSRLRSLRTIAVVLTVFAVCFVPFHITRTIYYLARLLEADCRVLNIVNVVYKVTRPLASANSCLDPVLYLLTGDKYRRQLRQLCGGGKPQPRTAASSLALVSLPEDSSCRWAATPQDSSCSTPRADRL
Chain of P2Y purinoceptor 1 (Meleagris gallopavo, UniProt P49652) (P49652 whole entry): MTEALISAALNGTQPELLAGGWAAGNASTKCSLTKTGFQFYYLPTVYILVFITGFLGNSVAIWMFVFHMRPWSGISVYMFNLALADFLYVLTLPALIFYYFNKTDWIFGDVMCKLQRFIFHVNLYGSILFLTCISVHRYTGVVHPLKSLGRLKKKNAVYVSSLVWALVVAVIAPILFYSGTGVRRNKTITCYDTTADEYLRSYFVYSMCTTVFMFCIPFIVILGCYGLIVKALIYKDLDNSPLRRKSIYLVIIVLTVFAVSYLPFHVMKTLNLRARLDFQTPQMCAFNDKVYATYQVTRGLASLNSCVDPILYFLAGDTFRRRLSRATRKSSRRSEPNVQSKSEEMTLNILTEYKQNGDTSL
T1 sequence (P49651 whole entry): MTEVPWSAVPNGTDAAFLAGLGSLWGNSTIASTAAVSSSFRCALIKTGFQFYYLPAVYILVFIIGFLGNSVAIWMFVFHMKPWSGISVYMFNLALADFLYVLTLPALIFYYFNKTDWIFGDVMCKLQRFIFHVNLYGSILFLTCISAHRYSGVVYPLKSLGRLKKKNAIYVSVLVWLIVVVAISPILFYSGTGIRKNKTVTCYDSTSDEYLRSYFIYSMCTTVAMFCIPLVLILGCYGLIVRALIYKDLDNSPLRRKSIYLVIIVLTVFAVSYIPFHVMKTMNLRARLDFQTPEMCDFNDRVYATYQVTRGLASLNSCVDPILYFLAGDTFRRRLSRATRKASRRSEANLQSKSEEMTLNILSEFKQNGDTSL
Chain of P2Y purinoceptor 1 (Rattus norvegicus) (P49651 whole entry): as above
Chain of P2Y purinoceptor 12 (Homo sapiens) (Q9H244 whole entry): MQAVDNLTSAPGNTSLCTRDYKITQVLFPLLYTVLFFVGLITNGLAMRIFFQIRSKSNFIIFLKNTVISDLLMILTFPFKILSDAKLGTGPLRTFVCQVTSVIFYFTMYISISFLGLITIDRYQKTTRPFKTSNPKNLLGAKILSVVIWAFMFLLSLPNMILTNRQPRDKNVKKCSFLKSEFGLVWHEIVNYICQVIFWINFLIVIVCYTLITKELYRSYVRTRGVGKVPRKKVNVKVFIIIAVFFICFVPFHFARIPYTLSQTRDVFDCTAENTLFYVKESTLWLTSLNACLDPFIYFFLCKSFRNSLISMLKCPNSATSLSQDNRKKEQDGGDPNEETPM

SMILES: CC(=O)Oc1cc2c(s1)CCN(C(C(=O)C1CC1)c1ccccc1F)C2 (stereo not given)
Time (Mus musculus [1]): 9 min

SMILES: B[P@](=O)(OC[C@H]1O[C@@H](n2cnc3c(N)nc(SC)nc32)[C@H](O)[C@@H]1O)OP(=O)(O)O
Activity (Mus musculus [2]): inactive
EC50 (P2Y purinoceptor 1 [3]): 1100 nM

EC50 (P2Y purinoceptor 1 [4]): 28.1 nM
EC50 (P2Y purinoceptor 1 [5]): 2.6 nM
fold change (FC) [6]: 9
SMILES: B[P@@](=O)(OC[C@H]1O[C@@H](n2cnc3c(N)nc(SC)nc32)[C@H](O)[C@@H]1O)OP(=O)(O)OP(=O)(O)O

SMILES: [BH3-][P@@](=O)(OC[C@H]1O[C@@H](n2cnc3c(N)ncnc32)[C@H](O)[C@@H]1O)OP(=O)([O-])[O-].[Na+].[Na+].[Na+]
EC50 (P2Y purinoceptor 1 [3]): 220 nM
t1/2 [7]: 4.2 h
t1/2 (Serum [8]): 3.5 h

EC50 (P2Y purinoceptor 1 [3]): 190 nM
half-life at 40000 µM [9]: 840 min
Ratio (Serum [10]): 7
SMILES: B[P@](=O)(OC[C@H]1O[C@@H](n2cnc3c(N)nc(SC)nc32)[C@H](O)[C@@H]1O)OP(=O)(O)OP(=O)(O)OC[C@H]1O[C@@H](n2cnc3c(N)nc(SC)nc32)[C@H](O)[C@@H]1O.CCCCN(CCCC)CCCC.CCCCN(CCCC)CCCC.CCCCN(CCCC)CCCC (single isomer, unassigned)

SMILES: B[P@](=O)(OC[C@H]1O[C@@H](n2cnc3c(N)ncnc32)[C@H](O)[C@@H]1O)OP(=O)(O)O
EC50 (P2Y purinoceptor 1 [3]): 960 nM

SMILES: CSc1nc(N)c2ncn([C@@H]3O[C@H](COP(=O)(O)OP(=O)(O)O)[C@@H](O)[C@H]3O)c2n1
metabolised at 24 h, 40000 µM [11]: 50%
t1/2 [7]: 4.5 h
t1/2 (Serum [8]): 23 h

Activity [12]: inactive
Activity [13]: inactive
Activity [14]: inactive
SMILES: BP(=O)(OC[C@H]1O[C@@H](n2cnc3c(N)nc(SC)nc32)[C@H](O)[C@@H]1O)OP(=O)(O)OP(=O)(O)OC[C@H]1O[C@@H](n2cnc3c(N)nc(SC)nc32)[C@H](O)[C@@H]1O.CCCCN(CCCC)CCCC.CCCCN(CCCC)CCCC.CCCCN(CCCC)CCCC (mixture of isomers)

SMILES: Nc1ncnc2c1ncn2[C@@H]1O[C@H](COP(=O)(O)OP(=O)(O)O)[C@@H](O)[C@H]1O [ADENOSINE DIPHOSPHATE]
t1/2 [7]: 4 h
t1/2 (Serum [8]): 2 h

SMILES: CC(=O)Oc1ccccc1C(=O)O
inhibition (Rattus norvegicus [15]): Active

SMILES: [BH3-][P@@](=O)(OC[C@H]1O[C@@H](n2cnc3c(N)nc(SC)nc32)[C@H](O)[C@@H]1O)OP(=O)([O-])[O-].[Na+].[Na+].[Na+]
Activity [16]: Active
fold change (FC) (Mus musculus [17]): 1.5
Activity (Mus musculus [18]): Active
Time (Mus musculus [1]): 16 min
fold change (FC) [19]: 3
inhibition (Rattus norvegicus [20]): Active
inhibition (Platelet): Active
Activity (Mus musculus [21]): Active
t1/2 [7]: 6 h
half-life at 40000 µM [9]: > 1440 min
Activity (Rattus norvegicus [22]): 87 mg/dL

SMILES: BP(=O)(OC[C@H]1O[C@@H](n2cnc3c(N)ncnc32)[C@H](O)[C@@H]1O)OP(=O)(O)O (stereo not given in full)
Activity [12]: inactive
Activity [13]: inactive
Activity [14]: inactive

SMILES: [BH3-]P(=O)(OC[C@H]1O[C@@H](n2cnc3c(N)nc(SC)nc32)[C@H](O)[C@@H]1O)OP(=O)([O-])[O-].[Na+].[Na+].[Na+] (mixture of isomers)
Activity [12]: inactive
half-life [23]: 438 min
Drug degradation [24]: 2 ×10⁻⁵ /s
metabolised at 24 h, 40000 µM [11]: 30%
Activity [13]: inactive
Activity [14]: inactive

EC50 (P2Y purinoceptor 1 [3]): 140 nM
half-life at 40000 µM [9]: 840 min
Ratio (Serum [10]): 7
SMILES: B[P@@](=O)(OC[C@H]1O[C@@H](n2cnc3c(N)nc(SC)nc32)[C@H](O)[C@@H]1O)OP(=O)(O)OP(=O)(O)OC[C@H]1O[C@@H](n2cnc3c(N)nc(SC)nc32)[C@H](O)[C@@H]1O.CCCCN(CCCC)CCCC.CCCCN(CCCC)CCCC.CCCCN(CCCC)CCCC
